# In the library only some 2.4% were active in any assay of this set; here they are far more common.
# NPY-Y1 antag = NPY-Y1 receptor antagonists, primary screen, cell-based | inhibition, % at 3.6 µM | actives 1% (n = 200,000) | HEK293-CNG Y1 cells, membrane potential fluorescence; NPY at EC95, then isoproterenol;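 active means inhibition above the campaign mean inhibition of all tested compounds plus 3 SD, cut at about 20% in these data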
# Target sequence (P25929 whole entry, looked up): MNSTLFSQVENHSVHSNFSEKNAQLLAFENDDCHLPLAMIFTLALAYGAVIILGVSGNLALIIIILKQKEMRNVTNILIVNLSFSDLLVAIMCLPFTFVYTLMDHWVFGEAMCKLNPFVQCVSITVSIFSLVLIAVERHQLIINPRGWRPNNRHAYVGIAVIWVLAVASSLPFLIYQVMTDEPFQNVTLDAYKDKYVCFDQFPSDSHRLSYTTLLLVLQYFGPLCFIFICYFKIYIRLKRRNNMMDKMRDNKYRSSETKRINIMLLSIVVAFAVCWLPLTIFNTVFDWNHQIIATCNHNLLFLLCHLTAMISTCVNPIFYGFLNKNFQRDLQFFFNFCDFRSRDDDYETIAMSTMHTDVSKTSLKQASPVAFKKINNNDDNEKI
#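 Material: HEK293 cells with Y1 receptor plus CNG channel; times: compound incubation 1 h at room temperature, readout 45 min post-stimulation; signal: fluorescence, membrane potential probe; read-out basis: fluorescence ratio normalized to % inhibition between controls; benchmarks: full-block control isoproterenol-only wells, zero-block control NPY plus isoproterenol wells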
# S1P4 agonist = S1P4 receptor agonists, primary screen, cell-based; Sphingosine 1-phosphate receptor 4 (Homo sapiens), O95977; S1P4-expressing cell line, agonist reporter assay; activation, % at 4.98 µM; actives 0.35% (n = 220,000); in the data active means activation above about 11%
# S1P4 antag = S1P4 receptor antagonists, primary screen, cell-based. Sphingosine 1-phosphate receptor 4 (Homo sapiens), O95977. S1P4-expressing cells, antagonist mode, reporter read-out. inhibition, % at 4.98 µM. actives 0.26% (n = 220,000); in the data active means inhibition above about 29%
# NPY1 pot ag = NPY-Y1 receptor potentiators or agonists, primary screen, cell-based; Neuropeptide Y receptor type 1 (Homo sapiens), P25929; NPY-Y1 expressing cells, potentiator/agonist activation; activation, % at 3.6 µM; actives 0.37% (n = 220,000); AID 1304, 2008; in the data active means activation above about 33%, passing the limit was not always enough;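 further: cells stimulated with NPY at EC10 then isoproterenol at EC100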
# NPY-Y2 antag = NPY-Y2 receptor antagonists, primary screen, cell-based | Neuropeptide Y receptor type 2 (Homo sapiens), P49146 | actives 0.99% (n = 140,000) | inhibition, % at 2.7 µM | NPY-Y2 expressing cells, antagonist mode; in the data active means inhibition above about 17%
# NPY2 pot ag = NPY-Y2 potentiators or agonists, primary screen, cell-based | Neuropeptide Y receptor type 2 (Homo sapiens), P49146 | cells expressing NPY-Y2, potentiator/agonist read-out | activation, % at 3.6 µM | actives 0.45% (n = 220,000) | AID 1359, 2008; in the data active means activation above about 27%;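 further: cells stimulated with NPY near EC25 plus isoproterenol at EC100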
# A number is an active result; – = inactive; · = no result given.
SMILES,NPY-Y1 antag,S1P4 agonist,S1P4 antag,NPY1 pot ag,NPY-Y2 antag,NPY2 pot ag
O=C(C1CCCCC1)N1CCN(c2ccnc3cc(Cl)ccc23)CC1,·,–,–,–,·,–
COc1ccc([C@H]2[C@H](C(=O)C(C)(C)C)N3N=Cc4ccccc4C3[C@]23N=C(c2ccccc2)OC3=O)cc1 (some centres undefined),26.7,–,–,–,–,–
CCN(CC)c1cc(C)c(C#N)c2nc3ccccc3n12,·,–,–,–,·,–
CCOC(=O)CSc1nc2ccc(NC(=O)CSc3nnnn3Cc3ccccc3)cc2s1,–,–,–,103.8,–,98.9
Cc1ccc(CN2CCNC(=O)C2CC(=O)NCC(F)(F)F)o1 (centres undefined),–,–,–,–,·,–
O=S(=O)(Nc1ccc(N=Nc2ccc(O)c3ccccc23)cc1)c1ccccc1,–,–,–,73.0,–,61.9
CC1CCN(S(=O)(=O)c2cccc(C(=O)N(Cc3ccccc3)c3ccccn3)c2)CC1,21.7,–,–,–,·,–
CCN(CC(=O)NCc1ccc(F)cc1)C(=O)/C=C/c1cccs1,–,–,–,–,·,–
COCc1[nH]c(=S)[nH]c(=O)c1C,·,–,–,–,·,–
CCCCC(CC)CNS(=O)(=O)c1ccc2c(c1)CCN2C(=O)CCC(=O)O (centres undefined),–,–,–,40.7,–,–
COc1cc(SC)ccc1C(=O)Nc1ccccc1,–,–,–,–,–,–
CCOC(=O)c1c(C)n(C)c2ccc(O)c(CN(C)C)c12,–,–,–,75.1,–,69.6
COC(=O)CSc1nc2ccc(NC(C)=O)cc2s1,–,–,–,67.8,–,61.7
COc1ccccc1N(C(=O)c1snc(C(N)=O)c1N)C(C(=O)NC1CCCC1)c1ccco1 (centres undefined),26.7,–,–,–,19.6,–
Cc1cccc(NC(=S)NNC(=O)c2ccc(O)cc2O)c1C,–,–,–,–,·,–
Cc1ccc(-c2nnc(SCCC(=O)N3CCOCC3)o2)cc1,–,–,–,–,·,–
CC12CN(C(=O)c3ccc([N+](=O)[O-])cc3)CC(C)(CN(C(=O)c3ccc([N+](=O)[O-])cc3)C1)C2=O,·,–,–,–,·,–
Cc1cc(OCC(O)CNC(C)(C)C)ccc1Cl (centres undefined),–,–,–,109.7,·,102.3
CC(C)C[C@H](NC(=O)c1nc[nH]c1C(=O)NCCCCCNC(=O)OC(C)(C)C)C(=O)OCc1ccccc1,–,–,–,38.8,·,36.0
CCc1ccc(OCC(O)CNC(C)(C)C)cc1 (centres undefined),–,–,–,92.7,–,96.3
COc1ccc(/C=C/C(=O)Nc2cc(C)on2)cc1,–,–,–,–,–,–
Cc1cc(C#N)c(C)n1-c1cc(C(F)(F)F)ccc1N1CCOCC1,21.2,–,–,–,20.2,–
CCOC(=O)Cn1c(=O)oc2cc(S(=O)(=O)Nc3cccc(C)c3)ccc21,–,–,–,32.1,–,42.7
C/C(=N\NC(=O)CN1CCN(S(=O)(=O)c2ccc(C)cc2)CC1)c1ccc(O)cc1,·,–,–,–,·,–
CCCSC(=O)N(CC)CC(=O)Nc1c(CC)cccc1CC,–,–,–,–,19.8,–
SMILES,NPY-Y1 antag,S1P4 agonist,S1P4 antag,NPY1 pot ag,NPY-Y2 antag,NPY2 pot ag
CCOc1ccc2[nH]c(=O)c(C(c3nnnn3Cc3ccco3)N3CCC(C)CC3)cc2c1 (centres undefined),–,–,–,–,–,–
Cc1ccccc1Cn1c(=N)n(CC(O)c2ccco2)c2ccccc21 (centres undefined),25.4,–,–,–,22.8,–
CCOC(=O)CSc1nc2c(sc(=S)n2Cc2ccco2)c(=O)n1-c1ccc(F)cc1,20.8,–,–,–,19.4,–
O=[N+]([O-])c1cc(C(F)(F)F)ccc1N1CCC(O)CC1,–,–,–,–,·,–
COc1ccc(NC(=O)c2cc(S(=O)(=O)N3CCCC3)oc2C)cc1,·,–,–,–,·,–
O=C(CC1CCCCC1)OCn1nnc2ccccc2c1=O,–,–,–,107.5,–,102.5
Cc1cc(=O)c2ccccc2n1Cc1ccccc1,–,–,–,–,·,–
CCOC(=O)CSc1nc2ccc(N)cc2s1,–,–,–,55.8,–,34.2
COc1ccccc1OCCCOc1ccc(C)cc1Br,–,–,–,–,–,–
COCCNC(=O)NC(=O)CN1CCCc2ccccc21,–,–,–,–,·,–
CC(C)(C)NCC(O)COCc1ccc(Cl)cc1 (centres undefined),–,–,–,73.1,–,67.9
CCSC(=O)N(CC)CC(=O)Nc1c(CC)cccc1CC,–,–,–,–,19.6,–
COc1cccc(-c2nnn(CC(=O)O)n2)c1,26.3,–,–,–,–,–
CCOC(=O)c1ccc(NC(=O)CC2S/C(=N/N=C/c3c[nH]c4ccccc34)NC2=O)cc1 (centres undefined),–,–,–,49.1,–,33.5
S=C(NNc1ccc2ccccc2c1)NC1CCCCC1,–,–,–,–,–,–
COc1ccc(C(=O)COC(=O)c2cc(S(=O)(=O)NCc3ccccc3)ccc2O)cc1,–,–,–,–,·,–
CC(C)c1ccc2[nH]c(O)c(N=NC(=O)c3cccc(S(=O)(=O)Nc4ccc(Cl)cc4)c3)c2c1,–,–,–,–,·,–
COc1ccc(CN(C(=O)c2nsc(Cl)c2Cl)C(C(=O)NC2CCCC2)c2ccc(OC)cc2)cc1 (centres undefined),33.5,–,–,–,22.8,–
Cc1ccccc1NC(=O)CCn1c(=O)oc2ccccc21,–,–,–,–,–,–
Nc1ccc(-c2cc(-c3ccc(N)cc3)nc(-c3ccccc3)n2)cc1,–,–,–,46.0,–,39.2
COc1cccc2sc(N(CCN(C)C)C(=O)/C=C/c3cccs3)nc12,–,–,–,97.6,·,100.0
CC(Sc1nncn1C)C(=O)Nc1ccc(Cl)cn1 (centres undefined),–,–,–,–,–,–
O=C(Cn1cnc2c(cnn2-c2ccccc2)c1=O)OCc1ccccc1,–,–,–,–,–,–
COc1ccc(NS(=O)(=O)c2cc(OC)ccc2NC(=O)c2cc(C)oc2C)cc1,20.4,–,–,–,–,–
O=C(CN1CCCCC1)Nc1scc2c1c(=O)oc1ccccc12,·,–,–,–,·,–
CCCC(c1nnnn1Cc1ccco1)N1CCN(c2cc(Cl)ccc2C)CC1 (centres undefined),28.7,–,–,–,27.3,–

# Assay outcomes deposited in PubChem by The Scripps Research Institute Molecular Screening Center.
